# M5 antag = CHRM5 antagonism in calcium assay; actives 0.59% (n = 360,000); inhibition, % at 3 µM; P08912; AID 624040; CHO-hM5 cells, Fluo-8 calcium fluorescence, ACh EC80;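 active = inhibition above a per-plate cutoff, the mean of that plate's test compounds plus 3 SD, cut at about 27% in these data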;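 also: 0% = acetylcholine EC80 with DMSO and 100% = DMSO without agonist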
# CHRM5 PAM = CHRM5 positive allosteric modulation. P08912. CHO-K1 hM5, Fluo-8 calcium, ACh EC20 PAM; 0% = ACh EC20, 100% = ACh EC100. activation, % at 3 µM. actives 0.3% (n = 360,000). AID 624038;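 active = activation above the run cutoff, the mean activation of all test compounds plus 3 SD, cut at about 18% in these data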
#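 Assay system – human M5 receptor in CHO-K1 cells · Read-out – % activation, ACh-normalized · Technique – Fluo-8 calcium fluorescence · Dosing – single-point, 3 µM nominal · Incubation – Fluo-8 loading 80 min at 37 °C plus 30 min room temperature · Repeats – singlicate, one well per test compound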
# CHRM4 PAM = CHRM4 positive allosteric modulation. CHO-K1 hM4/Gqi5, Fluo-8 calcium fluorescence, ACh EC20; 0% = ACh EC20, 100% = maximal ACh. activation, % at 3 µM. actives 0.4% (n = 360,000);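 active = activation above its plate's cutoff, the mean activation of sample wells plus 3 SD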
# Target sequence (P08173 whole entry, looked up): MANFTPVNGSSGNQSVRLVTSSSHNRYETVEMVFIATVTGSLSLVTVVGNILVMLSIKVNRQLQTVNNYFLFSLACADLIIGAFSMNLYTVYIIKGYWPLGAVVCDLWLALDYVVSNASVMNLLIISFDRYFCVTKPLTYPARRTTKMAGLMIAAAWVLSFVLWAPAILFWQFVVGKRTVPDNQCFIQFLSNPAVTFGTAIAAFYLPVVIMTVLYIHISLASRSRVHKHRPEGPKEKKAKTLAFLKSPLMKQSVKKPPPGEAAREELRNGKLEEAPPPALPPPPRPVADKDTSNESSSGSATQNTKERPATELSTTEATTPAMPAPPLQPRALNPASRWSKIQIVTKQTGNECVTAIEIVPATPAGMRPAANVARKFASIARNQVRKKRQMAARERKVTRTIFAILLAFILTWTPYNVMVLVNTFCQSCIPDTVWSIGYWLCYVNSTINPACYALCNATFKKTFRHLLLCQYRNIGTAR
# M4 antag = blocks acetylcholine activation of human M4 receptor. P08173. CHO-hM4 cells, ACh EC80, Fluo-8 calcium fluorescence. inhibition, % at 3 µM. actives 0.73% (n = 360,000). AID 624125;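 active = inhibition above its plate's cutoff, the mean inhibition of sample wells plus 3 SD, cut at about 27% in these data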;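 also: 0% = acetylcholine EC80 with DMSO and 100% = DMSO without agonist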
# CHRM4 agonist = CHRM4 agonism in calcium assay | activation, % at 3 µM | actives 0.14% (n = 360,000) | CHO-K1 hM4/Gqi5, Fluo-8 calcium fluorescence; vehicle 0%, full acetylcholine response 100%;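 active = activation above the run mean over all test wells plus 3 SD, cut at about 32% in these data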;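 also: peak over basal fluorescence ratio per well then scaled between controls; 0% = DMSO wells and 100% = acetylcholine at EC100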
# CHRM5 agonist = agonists of human muscarinic M5 receptor (CHRM5) | P08912 | CHO-K1 hM5 cells, Fluo-8 calcium fluorescence; 0% DMSO wells, 100% maximal acetylcholine response | activation, % at 3 µM | actives 0.19% (n = 360,000) | AID 624037;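 active = activation above the run's mean over test compounds plus 3 SD, cut at about 23% in these data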;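 also: signal is peak over basal fluorescence ratio across the kinetic read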
# * marks the source's active call; other numbers are inactive results. An excerpt weighted towards active compounds, which were near 1.9% of everything screened.
SMILES,M5 antag,CHRM5 PAM,CHRM4 PAM,M4 antag,CHRM4 agonist,CHRM5 agonist
Fc1ccccc1CNc1ncnc2sccc12,7,-6,-6,16,11,4
NC(=O)c1cccc2c(=O)oc3ccccc3c12,-10,19*,6,-5,1,-2
O=C(NCc1ccc(S(=O)(=O)NC2CCCCC2)s1)c1ccccc1,-2,2,-11,6,4,6
CCn1nc(C(=O)OCc2c(C)noc2C)c2ccccc2c1=O,8,56*,6,-2,0,-6
CCOc1ccc(N2C(=O)CSC2=S)cc1,-1,18*,4,-5,0,1
CSc1cnn(CCC#N)c(=O)n1,0,-5,0,6,0,2
CN1CCCN=C1COC(=O)C(O)(c1ccccc1)C1CCCCC1 (centres undefined),99*,-18,-18,99*,1,-2
O=C(C[C@H]1C(=O)N(c2ccccc2)C[C@@H]1Cc1ccccc1)Nc1ccccc1,8,-2,2,-5,1,0
N/C(=N\OC(=O)Nc1cccc(C(F)(F)F)c1)c1ccno1,27*,-17,-7,10,7,0
S=C(Nc1cccc(Cl)c1Cl)NC1CCN(Cc2ccccc2)CC1,-2,5,0,9,9,-1
OC(C#CCN1CCCCC1)(c1ccccc1)c1ccccc1,100*,-36,-18,100*,2,-21
COc1ccccc1CCn1cnc(-c2ccc(Br)cc2)c1C(C)C,1,-6,-7,10,-1,-6
COc1ccc(NC(=O)Nc2ccc(F)c(Cl)c2)cc1,35*,-17,-6,5,16,4
O=C(Nc1ccc2c(c1)OCCO2)C1c2ccccc2OCC(=O)N1CCCN1CCOCC1 (centres undefined),1,-4,8,0,2,0
O=C(NCCCCc1ccccc1)c1ccc(F)cc1,-5,8,-4,-7,0,1
Cc1[nH]c2ccc(F)cc2c1CCN(Cc1cccnc1)C(=S)Nc1cccc(F)c1,-1,-5,4,-6,2,-5
CCCc1nc2sc3c(=O)n(N)cnc3c2c2c1CCCC2,-4,21*,12,-8,1,1
COC(=O)c1ccc(CN2CCC(Oc3cccc(C(=O)N4CCOCC4)c3)CC2)cc1,67*,-13,-15,61*,4,-7
CC(C)CN(CCNC(=O)CC1Oc2ccccc2NC1=O)CC(C)C (centres undefined),-5,2,4,-6,1,-4
CC(C)(C)NS(=O)(=O)c1cnc(Cl)c(Cl)c1,5,-2,8,-11,-1,-1
Cc1ccc(C(=O)OCC(=O)NCCc2ccc(F)cc2)cc1S(=O)(=O)N1CCOCC1,10,-3,2,8,4,2
Cc1cccc(CCN(C(=O)c2csnn2)C(C(=O)NC2CCCC2)c2ccco2)c1 (centres undefined),4,0,-1,-4,2,-2
CC1CCCN(Cc2ccc(OCc3ccccc3)cc2)C1 (centres undefined),3,-4,-17,37*,4,-6
CC(Sc1nnc(Cc2ccccc2)o1)C(=O)Nc1ccccc1[N+](=O)[O-] (centres undefined),-5,14,15,-7,0,1
CCn1c(C)c(C(C)=O)c(N2CCCC2)nc1=S,0,1,-27,37*,0,-8
SMILES,M5 antag,CHRM5 PAM,CHRM4 PAM,M4 antag,CHRM4 agonist,CHRM5 agonist
CCOC(=O)c1c(NC(=S)N2CCN(C)CC2)sc2c1CCN(C(=O)OCC)C2,-1,7,12*,-26,-1,5
O=C(CN1CCC(NC(=O)c2cccc(F)c2)CC1)NCc1cccs1,17,-1,24*,-3,3,-1
O=S(=O)(NCC1CCCO1)c1ccc(-c2ccc(S(=O)(=O)NCC3CCCO3)cc2)cc1 (centres undefined),35*,-25,-14,9,13,7
O=C(CN1CCN(c2ccccc2)CC1)Nc1ccncc1,5,1,-4,-10,3,3
CC(C)(O)C#Cc1ccc(CN2CCN(C3CCCC3)C(CCO)C2)cc1 (centres undefined),-2,7,-44,28*,1,-15
CCCCn1c(N)c(N(CCC(C)C)C(=O)C2CC(=O)N(c3ccccc3OCC)C2)c(=O)[nH]c1=O (centres undefined),-9,6,3,4,0,-2
COc1ccccc1OC(=O)Oc1ccccc1OC,11,-10,-1,-4,4,0
O=S(=O)(Nc1cccc2cccnc12)c1ccc(S(=O)(=O)N2CCCC2)cc1,9,-7,-22,31*,3,-4
CCC1C(=O)N=C(SCC(=O)Nc2cccc3ccccc23)NC1=O (centres undefined),-7,5,28*,9,1,1
CC(C)c1ccc(C2NC(=S)NC3=C2C(=O)CCC3)cc1 (centres undefined),10,-17,-31,27*,0,-8
O=C1CN(c2ccccc2Cl)C(=O)CN1c1ccccc1Cl,6,-2,-4,10,0,-3
Cc1ccc(NC(=O)CS(=O)CC(=O)N(C(C)C(=O)NC2CCCCC2)C(C)(C)C)cc1 (centres undefined),28*,-11,4,12,1,-4
C[C@@H](CSc1ccc(Br)cc1)CN1CC[C@H](NC(=O)OCc2ccccc2)CCC1=O,15,-15,-5,28*,17,2
O=C(COC(=O)COc1ccc(Cl)cc1Br)NC1CCCC1,3,1,7,-8,2,-1
CC(=O)NS(=O)(=O)c1ccc(NC(=O)c2cc(-c3cccs3)nc3ccccc23)cc1,14,0,22*,0,2,1
CCN1CCN(C(=O)C(C)Sc2nnc3nc(C)cc(C)n23)CC1 (centres undefined),9,-4,-4,0,0,1

# Screening results deposited in PubChem by The Scripps Research Institute Molecular Screening Center.
